# Test results reported in ChEMBL document CHEMBL1649212, “AI-2/LuxS is involved in increased biofilm formation by Streptococcus intermedius in the presence of antibiotics” (2009).
# Active and inactive are the calls of the source. No cut-off for these calls is given here.
# Key:
# [1] = tested on: Streptococcus intermedius; test: Antimicrobial activity against Streptococcus intermedius NCTC 11324 assessed as biofilm formation at 0.05 to 0.10 ug/ml; assay type: functional, organism-based
# How it was run: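 Wild-type NCTC 11324 was grown overnight in TSB and inoculated into TSB with ampicillin (0.02 to 0.10 μg/ml), ciprofloxacin (0.10 to 0.28 μg/ml) or tetracycline (0.05 to 0.30 μg/ml), added at time zero. Wells held plastic coverslips and were incubated 12 h at 37°C in 5% CO2 aerobic air. Biofilm was measured as described previously. Experiments were done three times in three parallels.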
# [2] = tested on: Streptococcus intermedius; test: Antimicrobial activity against Streptococcus intermedius NCTC 11324 biofilm assessed as biofilm bacterial count at 0.10 ug/ml (Rvb =402.9 +/- 26.88 10^5 CFU/ml); assay type: functional
# [3] = tested on: Streptococcus intermedius; test: Antimicrobial activity against Streptococcus intermedius NCTC 11324 biofilm assessed as biofilm bacterial count at 0.05 ug/ml (Rvb =402.9 +/- 26.88 10^5 CFU/ml); assay type: functional
# [4] = tested on: Streptococcus intermedius; test: Antimicrobial activity against Streptococcus intermedius NCTC 11324 biofilm assessed as biofilm bacterial count at 0.07 ug/ml (Rvb =402.9 +/- 26.88 10^5 CFU/ml); assay type: functional
# [5] = tested on: Streptococcus intermedius; test: Antimicrobial activity against Streptococcus intermedius SI006 biofilm harboring luxS mutant gene assessed as biofilm bacterial count at 0.10 ug/ml (Rvb =310.8 +/- 17.10 10^5 CFU/ml); assay type: functional
# [6] = tested on: Streptococcus intermedius; test: Antimicrobial activity against Streptococcus intermedius SI006 biofilm harboring luxS mutant gene assessed as biofilm bacterial count at 0.05 ug/ml (Rvb =310.8 +/- 17.10 10^5 CFU/ml); assay type: functional
# [7] = tested on: Streptococcus intermedius; test: Antimicrobial activity against Streptococcus intermedius SI006 biofilm harboring luxS mutant gene assessed as biofilm bacterial count at 0.07 ug/ml (Rvb =310.8 +/- 17.10 10^5 CFU/ml); assay type: functional
# [8] = tested on: Streptococcus intermedius; test: Antimicrobial activity against Streptococcus intermedius SI006 biofilm harboring luxS mutant gene assessed as biofilm bacterial count at 0.10 ug/ml in presence of 0.8 nM autoinducer 4,5-dihydroxy-2,3-pentanedione (Rvb =413.7 +/- 24.47 10^5 CFU/ml); assay type: functional
# [9] = tested on: Streptococcus intermedius; test: Antimicrobial activity against Streptococcus intermedius SI006 biofilm harboring luxS mutant gene assessed as biofilm bacterial count at 0.05 ug/ml in presence of 0.8 nM autoinducer 4,5-dihydroxy-2,3-pentanedione (Rvb =413.7 +/- 24.47 10^5 CFU/ml); assay type: functional
# [10] = tested on: Streptococcus intermedius; test: Antimicrobial activity against Streptococcus intermedius SI006 biofilm harboring luxS mutant gene assessed as biofilm bacterial count at 0.07 ug/ml in presence of 0.8 nM autoinducer 4,5-dihydroxy-2,3-pentanedione (Rvb =413.7 +/- 24.47 10^5 CFU/ml); assay type: functional
# [11] = tested on: Streptococcus intermedius; test: Antimicrobial activity against Streptococcus intermedius SI006 planktonic cells harboring luxS mutant gene assessed as bacterial count at 0.15 ug/ml in presence of 0.8 nM autoinducer 4,5-dihydroxy-2,3-pentanedione (Rvb =790.8 +/- 90.09 10^8 CFU/ml); assay type: functional
# [12] = tested on: Streptococcus intermedius; test: Antimicrobial activity against Streptococcus intermedius NCTC 11324 assessed as growth inhibition at 0.7 ug/ml; assay type: functional
# How it was run: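 Broth microdilution MIC in ultra-low-binding 96-well plates, inoculum ≈4 × 10^5. Growth was read at 595 nm, and the MIC was taken as the lowest antibiotic concentration inhibiting growth.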
# [13] = tested on: Streptococcus intermedius; test: Antimicrobial activity against Streptococcus intermedius NCTC 11324 planktonic cells assessed as bacterial count at 0.08 ug/ml (Rvb =791.7 +/- 44.10 10^8 CFU/ml); assay type: functional
# How it was run: (§1)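 Planktonic wild-type cells were inoculated at ≈4 × 10^5 CFU/ml in TSB in ultra-low-binding plates. Media were without or with ampicillin (0.02 to 0.14 μg/ml), ciprofloxacin (0.10 to 0.35 μg/ml) or tetracycline (0.03 to 0.20 μg/ml). After 12 h at 37°C in 5% CO2 aerobic air, CFU were counted, run in parallel with the BacTiter-Glo ATP assay. Experiments were done three times in two parallels.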
# [14] = tested on: Streptococcus intermedius; test: Antimicrobial activity against Streptococcus intermedius NCTC 11324 planktonic cells assessed as bacterial count at 0.10 ug/ml (Rvb =791.7 +/- 44.10 10^8 CFU/ml); assay type: functional; how it was run: as §1
# [15] = tested on: Streptococcus intermedius; test: Antimicrobial activity against Streptococcus intermedius NCTC 11324 planktonic cells assessed as bacterial count at 0.12 ug/ml (Rvb =791.7 +/- 44.10 10^8 CFU/ml); assay type: functional; how it was run: as §1
# [16] = tested on: Streptococcus intermedius; test: Antimicrobial activity against Streptococcus intermedius SI006 planktonic cells harboring luxS mutant gene assessed as bacterial count at 0.08 ug/ml (Rvb =757.5 +/- 80.14 10^8 CFU/ml); assay type: functional
# [17] = tested on: Streptococcus intermedius; test: Antimicrobial activity against Streptococcus intermedius SI006 planktonic cells harboring luxS mutant gene assessed as bacterial count at 0.10 ug/ml (Rvb =757.5 +/- 80.14 10^8 CFU/ml); assay type: functional
# [18] = tested on: Streptococcus intermedius; test: Antimicrobial activity against Streptococcus intermedius SI006 planktonic cells harboring luxS mutant gene assessed as bacterial count at 0.12 ug/ml (Rvb =757.5 +/- 80.14 10^8 CFU/ml); assay type: functional
# [19] = tested on: Streptococcus intermedius; test: Antimicrobial activity against Streptococcus intermedius SI006 planktonic cells harboring luxS mutant gene assessed as bacterial count at 0.08 ug/ml in presence of 0.8 nM autoinducer 4,5-dihydroxy-2,3-pentanedione (Rvb =790.8 +/- 90.09 10^8 CFU/ml); assay type: functional
# [20] = tested on: Streptococcus intermedius; test: Antimicrobial activity against Streptococcus intermedius SI006 planktonic cells harboring luxS mutant gene assessed as bacterial count at 0.10 ug/ml in presence of 0.8 nM autoinducer 4,5-dihydroxy-2,3-pentanedione (Rvb =790.8 +/- 90.09 10^8 CFU/ml); assay type: functional
# [21] = tested on: Streptococcus intermedius; test: Antimicrobial activity against Streptococcus intermedius SI006 planktonic cells harboring luxS mutant gene assessed as bacterial count at 0.12 ug/ml in presence of 0.8 nM autoinducer 4,5-dihydroxy-2,3-pentanedione (Rvb =790.8 +/- 90.09 10^8 CFU/ml); assay type: functional
# [22] = tested on: Streptococcus intermedius; test: Antimicrobial activity against Streptococcus intermedius NCTC 11324 planktonic cells assessed as bacterial count at 0.15 ug/ml (Rvb =791.7 +/- 44.10 10^8 CFU/ml); assay type: functional; how it was run: as §1
# [23] = tested on: Streptococcus intermedius; test: Antimicrobial activity against Streptococcus intermedius SI006 planktonic cells harboring luxS mutant gene assessed as bacterial count at 0.15 ug/ml (Rvb =757.5 +/- 80.14 10^8 CFU/ml); assay type: functional
smiles,measurement,setting,value
CN(C)[C@@H]1C(O)=C(C(N)=O)C(=O)[C@@]2(O)C(O)=C3C(=O)c4c(O)cccc4[C@@](C)(O)[C@H]3C[C@@H]12 [TETRACYCLINE],Activity,[1],inactive
same,CFU,[2],610.5 ×10⁵ /ml
same,CFU,[3],779.2 ×10⁵ /ml
same,CFU,[4],637.1 ×10⁵ /ml
same,CFU,[5],108.8 ×10⁵ /ml
same,CFU,[6],333 ×10⁵ /ml
same,CFU,[7],253.1 ×10⁵ /ml
same,CFU,[8],486.2 ×10⁵ /ml
same,CFU,[9],333 ×10⁵ /ml
same,CFU,[10],253.1 ×10⁵ /ml
same,CFU,[11],10.1 ×10⁸ /ml
same,Activity,[12],0.7 µg/mL
same,CFU,[13],61.9 ×10⁸ /ml
same,CFU,[14],44.5 ×10⁸ /ml
same,CFU,[15],32 ×10⁸ /ml
same,CFU,[16],11.2 ×10⁸ /ml
same,CFU,[17],5.7 ×10⁸ /ml
same,CFU,[18],3 ×10⁸ /ml
same,CFU,[19],38.4 ×10⁸ /ml
same,CFU,[20],25.2 ×10⁸ /ml
same,CFU,[21],16.3 ×10⁸ /ml
same,CFU,[22],24.2 ×10⁸ /ml
same,CFU,[23],2 ×10⁸ /ml
